Tests used:
Type in all cases: functional
CAKI-1 = assay: Cytotoxicity against human CAKI-1 cells by SRB assay
Summary of the method: (§1)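 NCI 60 human tumor cell line panel, sulforhodamine B (SRB) protein-stain read-out. Compounds were first screened at a single dose of 10^-5 M, and selected compounds were then tested in a five-dose format. GI50 is the drug concentration giving a 50% reduction in net protein increase relative to control cells.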

[1] = Cytotoxicity against human HCT116 cells by SRB assay; details: HCT-116; summary of the method: as §1
[2] = Cytotoxicity against human COLO205 cells by SRB assay; details: COLO 205; summary of the method: as §1
NCI-H522 = assay: Cytotoxicity against human NCI-H522 cells by SRB assay; summary of the method: as §1
[3] = Cytotoxicity against human SNB75 cells by SRB assay; details: SNB-75; summary of the method: as §1
K562 = assay: Cytotoxicity against human K562 cells by SRB assay; summary of the method: as §1
[4] = Cytotoxicity against human SNB19 cells by SRB assay; details: SNB-19; summary of the method: as §1
HT-29 = assay: Cytotoxicity against human HT-29 cells by SRB assay; summary of the method: as §1
MDA-MB-468 = assay: Cytotoxicity against human MDA-MB-468 cells by SRB assay; summary of the method: as §1
[5] = Cytotoxicity against human HOP62 cells by SRB assay; details: HOP-62; summary of the method: as §1
KM12 = assay: Cytotoxicity against human KM12 cells by SRB assay; summary of the method: as §1
NCI/ADR-RES = assay: Cytotoxicity against human NCI/ADR-RES cells by SRB assay; summary of the method: as §1
[6] = Cytotoxicity against human SW620 cells by SRB assay; details: SW-620; summary of the method: as §1
MDA-MB-231 = assay: Cytotoxicity against human MDA-MB-231 cells by SRB assay; summary of the method: as §1
[7] = Cytotoxicity against human MOLT4 cells by SRB assay; details: MOLT-4; summary of the method: as §1
SR = assay: Cytotoxicity against human SR cells by SRB assay; summary of the method: as §1
MDA-MB-435 = assay: Cytotoxicity against human MDA-MB-435 cells by SRB assay; summary of the method: as §1
[8] = Cytotoxicity against human OVCAR4 cells by SRB assay; details: OVCAR-4; summary of the method: as §1
ACHN = assay: Cytotoxicity against human ACHN cells by SRB assay; summary of the method: as §1
[9] = Cytotoxicity against human HCT15 cells by SRB assay; details: HCT-15; summary of the method: as §1
SK-MEL-5 = assay: Cytotoxicity against human SK-MEL-5 cells by SRB assay; summary of the method: as §1
[10] = Cytotoxicity against human UO31 cells by SRB assay; details: UO-31; summary of the method: as §1
[11] = Cytotoxicity against human HCC2998 cells by SRB assay; details: HCC 2998; summary of the method: as §1
[12] = Cytotoxicity against human HL-60(TB) cells by SRB assay
Summary of the method: (§2)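 NCI 60-cell-line panel using sulforhodamine B protein stain. Initial single-dose screen at 10^-5 M, then five-dose testing. GI50 is the drug concentration giving a 50% reduction in net protein increase relative to control cells.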

MCF7 = assay: Cytotoxicity against human MCF7 cells by SRB assay; summary of the method: as §1
[13] = Cytotoxicity against human SF295 cells by SRB assay; details: SF-295; summary of the method: as §1
SK-MEL-28 = assay: Cytotoxicity against human SK-MEL-28 cells by SRB assay; summary of the method: as §1
786-0 = assay: Cytotoxicity against human 786-0 cells by SRB assay; summary of the method: as §1
CCRF-CEM = assay: Cytotoxicity against human CCRF-CEM cells by SRB assay; summary of the method: as §1
[14] = Cytotoxicity against human RPMI8226 cells by SRB assay; details: RPMI-8226; summary of the method: as §1
[15] = Cytotoxicity against human SKOV3 cells by SRB assay; details: SK-OV-3; summary of the method: as §1
A498 = assay: Cytotoxicity against human A498 cells by SRB assay; summary of the method: as §1
A549 = assay: Cytotoxicity against human A549 cells by SRB assay; summary of the method: as §1
[16] = Cytotoxicity against human SF539 cells by SRB assay; details: SF-539; summary of the method: as §1
M14 = assay: Cytotoxicity against human M14 cells by SRB assay; summary of the method: as §1
SK-MEL-2 = assay: Cytotoxicity against human SK-MEL-2 cells by SRB assay; summary of the method: as §1
[17] = Cytotoxicity against human IGROV1 cells by SRB assay; details: IGROV-1; summary of the method: as §2
[18] = Cytotoxicity against human OVCAR3 cells by SRB assay; details: OVCAR-3; summary of the method: as §1
[19] = Cytotoxicity against human Hs578T cells by SRB assay; details: Hs-578T; summary of the method: as §1
U-251 = assay: Cytotoxicity against human U251 cells by SRB assay; summary of the method: as §1
[20] = Cytotoxicity against human SF268 cells by SRB assay; details: SF-268; summary of the method: as §1
NCI-H23 = assay: Cytotoxicity against human NCI-H23 cells by SRB assay; summary of the method: as §1
[21] = Cytotoxicity against human UACC62 cells by SRB assay; details: UACC-62; summary of the method: as §1
[22] = Cytotoxicity against human LOXIMVI cells by SRB assay; details: LOX IMVI; summary of the method: as §2
[23] = Cytotoxicity against human HOP92 cells by SRB assay; details: HOP-92; summary of the method: as §1

Compound COc1ccc(/C=C/c2cc(OC)cc(OC)c2/C=C(\C#N)c2ccccc2OC)cc1 has a GI50 (CAKI-1) of 2200 nM, a GI50 [1] of 1290 nM and a GI50 [2] of 2280 nM. The GI50 (NCI-H522) was 250 nM, the GI50 [3] was 2280 nM and the GI50 (K562) was 430 nM. It also gave a GI50 [4] of 8770 nM, a GI50 (HT-29) of 480 nM and a GI50 (MDA-MB-468) of 1700 nM. The GI50 [5] was 2790 nM, the GI50 (KM12) was 640 nM and the GI50 (NCI/ADR-RES) was 710 nM. It also gave a GI50 [6] of 710 nM, a GI50 (MDA-MB-231) of 2830 nM and a GI50 [7] of 3300 nM. For the same compound, the GI50 (SR) was 280 nM, the GI50 (MDA-MB-435) was 280 nM and the GI50 [8] was 3590 nM. The GI50 (ACHN) was 4250 nM, the GI50 [9] was 760 nM and the GI50 (SK-MEL-5) was 2440 nM. For the same compound, the GI50 [10] was 3440 nM, the GI50 [11] was 5470 nM and the GI50 [12] was 580 nM. For the same compound, the GI50 (MCF7) was 720 nM, the GI50 [13] was 2510 nM and the GI50 (SK-MEL-28) was 4220 nM. It also gave a GI50 (786-0) of 3250 nM, a GI50 (CCRF-CEM) of 2240 nM and a GI50 [14] of 2850 nM. For the same compound, the GI50 [15] was 4730 nM, the GI50 (A498) was 1370 nM and the GI50 (A549) was 3560 nM. For the same compound, the GI50 [16] was 1550 nM, the GI50 (M14) was 1140 nM and the GI50 (SK-MEL-2) was 2130 nM. The GI50 [17] was 5280 nM, the GI50 [18] was 1380 nM and the GI50 [19] was 1340 nM. For the same compound, the GI50 (U-251) was 2770 nM and the GI50 [20] was 4180 nM.
For COc1ccc(/C=C(\C#N)c2cc(OC)c(OC)c(OC)c2)cc1, the GI50 [1] was < 10 nM, the GI50 [2] was 10 nM and the GI50 (NCI-H522) was < 10 nM. The GI50 [3] was < 10 nM, the GI50 (K562) was < 10 nM and the GI50 [4] was 60 nM. The GI50 (NCI-H23) was 50 nM, the GI50 (HT-29) was < 10 nM and the GI50 (MDA-MB-468) was 20 nM. The GI50 [5] was 30 nM, the GI50 (KM12) was < 10 nM and the GI50 (NCI/ADR-RES) was < 10 nM. It also gave a GI50 [6] of 10 nM, a GI50 (MDA-MB-231) of 30 nM and a GI50 [7] of 30 nM. For the same compound, the GI50 (SR) was < 10 nM, the GI50 (MDA-MB-435) was < 10 nM and the GI50 [8] was 10 nM. The GI50 (ACHN) was 10 nM, the GI50 [9] was < 10 nM and the GI50 (SK-MEL-5) was 10 nM. The GI50 [10] was < 10 nM, the GI50 [11] was 40 nM and the GI50 [12] was 20 nM. The GI50 [21] was < 10 nM, the GI50 (MCF7) was < 10 nM and the GI50 [13] was < 10 nM. It also gave a GI50 (786-0) of 20 nM, a GI50 (CCRF-CEM) of 30 nM and a GI50 [22] of 10 nM. For the same compound, the GI50 [14] was 30 nM, the GI50 [15] was < 10 nM and the GI50 (A498) was < 10 nM. For the same compound, the GI50 (A549) was 10 nM, the GI50 [16] was < 10 nM and the GI50 (M14) was 10 nM. The GI50 (SK-MEL-2) was 80 nM, the GI50 [17] was 20 nM and the GI50 [18] was < 10 nM. For the same compound, the GI50 [19] was < 10 nM, the GI50 (U-251) was 20 nM and the GI50 [23] was 20 nM. The GI50 [20] was 40 nM.
For COc1ccc(/C=C\c2cc(OC)c(OC)c(OC)c2)cc1O [COMBRETASTATIN A4], the GI50 (CAKI-1) was 26 nM, the GI50 [1] was 3 nM and the GI50 [2] was 100 nM. For the same compound, the GI50 (NCI-H522) was 2 nM, the GI50 [3] was 8 nM and the GI50 (K562) was 2 nM. The GI50 [4] was 4 nM, the GI50 (NCI-H23) was 3 nM and the GI50 (HT-29) was 100 nM. It also gave a GI50 [5] of 3 nM, a GI50 (KM12) of 5 nM and a GI50 [6] of 3 nM. It also gave a GI50 [7] of 3 nM, a GI50 (SR) of 3 nM and a GI50 [8] of 14 nM. It also gave a GI50 (ACHN) of 6 nM, a GI50 [9] of 4 nM and a GI50 (SK-MEL-5) of 4 nM. The GI50 [10] was 19 nM, the GI50 [11] was 63 nM and the GI50 [12] was 2 nM. The GI50 [21] was 6 nM, the GI50 [13] was 4 nM and the GI50 (SK-MEL-28) was 8 nM. For the same compound, the GI50 (786-0) was 100 nM, the GI50 (CCRF-CEM) was 3 nM and the GI50 [22] was 3 nM. For the same compound, the GI50 [14] was 3 nM, the GI50 [15] was 59 nM and the GI50 (A498) was 6 nM. The GI50 (A549) was 16 nM, the GI50 [16] was 3 nM and the GI50 (M14) was 3 nM. The GI50 (SK-MEL-2) was 4 nM, the GI50 [17] was 15 nM and the GI50 [18] was 2 nM. It also gave a GI50 (U-251) of 4 nM, a GI50 [23] of 3 nM and a GI50 [20] of 6 nM.
